These results are taken from ChEMBL document CHEMBL1125164, “Spiro hydantoin aldose reductase inhibitors derived from 8-aza-4-chromanones” (J Med Chem, 1990).

The target of assay [1] is Aldo-keto reductase family 1 member B1 (Homo sapiens, UniProt P15121). The experiment in a line: In vitro inhibitory activity against Aldose reductase isolated from human placenta. The procedure, abridged: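 Human placental aldose reductase, partially purified (homogenized in 0.1 M K phosphate pH 7.0 with 5 mM 2-mercaptoethanol). Assay: 50 mM K phosphate pH 7.1, 0.4 M ammonium sulfate, 0.067 mM NADPH, 1.0 mM dl-glyceraldehyde, 25 °C. NADPH oxidation followed at 340 nm over 10 min.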

The subject of assay [2] is Rattus norvegicus. The experiment in a line: Tested in vivo for ability to inhibit sorbitol formation in the lens of a streptozotocinized rat model after oral administration at the dose of 1.0 mg/Kg. It counts as functional. The settings on record: Lens of camera-type eye. The procedure, abridged:
(§1)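 Rats made diabetic with streptozotocin 85 mg/kg iv at 0 h. Compound given by oral gavage at 4, 7 and 24 h. Lens sorbitol measured at 27 h. Reported as mean ± SEM percent inhibition of sorbitol accumulation versus untreated diabetic controls. Student's t test on absolute sorbitol levels.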

For assay [3], the system named is Rattus norvegicus. Put plainly: Tested in vivo for ability to inhibit sorbitol formation in the nerve of a streptozotocinized rat model after oral administration at the dose of 1.0 mg/Kg. Type of assay: functional. The procedure, abridged:
(§2)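 Rats made diabetic with streptozotocin 85 mg/kg iv at 0 h. Compound given by oral gavage at 4, 7 and 24 h. Sciatic nerve sorbitol measured at 27 h. Reported as mean ± SEM percent inhibition of sorbitol accumulation versus untreated diabetic controls. Student's t test on absolute sorbitol levels.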

In assay [4] the test system is Rattus norvegicus. The experiment in a line: Tested in vivo for ability to inhibit sorbitol formation in the nerve of a streptozotocinized rat model after oral administration at the dose of 0.75 mg/kg. Type of assay: functional. The procedure, abridged: as §2
In assay [5] the test system is Rattus norvegicus. The experiment in a line: Tested in vivo for ability to inhibit sorbitol formation in the nerve of a streptozotocinized rat model after oral administration at the dose of 1.5 mg/Kg. Type of assay: functional. The procedure, abridged:
as §2

Assay [6] deals with Rattus norvegicus. The experiment in a line: Tested in vivo for ability to inhibit sorbitol formation in the lens of a streptozotocinized rat model after oral administration at the dose of 0.15 mg/Kg. Type of assay: functional. To be noted: Lens of camera-type eye. The procedure, abridged: as §1
In assay [7] the test system is Rattus norvegicus. Put plainly: Tested in vivo for ability to inhibit sorbitol formation in the lens of a streptozotocinized rat model after oral administration at the dose of 0.75 mg/Kg. Type of assay: functional. The settings on record: Lens of camera-type eye. The procedure, abridged:
as §1

For assay [8], the system named is Rattus norvegicus. The experiment in a line: Tested in vivo for ability to inhibit sorbitol formation in the lens of a streptozotocinized rat model after oral administration at the dose of 1.5 mg/Kg. Type of assay: functional. To be noted: Lens of camera-type eye. The procedure, abridged: as §1
Assay [9] deals with Rattus norvegicus. Put plainly: Tested in vivo for ability to inhibit sorbitol formation in the nerve of a streptozotocinized rat model after oral administration at the dose of 0.15 mg/Kg. It counts as functional. The procedure, abridged: as §2
The subject of assay [10] is Rattus norvegicus. The experiment in a line: Tested in vivo for ability to inhibit sorbitol formation in the nerve of a streptozotocinized rat model after oral administration at the dose of 5.0 mg/Kg. Type of assay: functional. The procedure, abridged:
as §2

For assay [11], the system named is Rattus norvegicus. The experiment in a line: Tested in vivo for ability to inhibit sorbitol formation in the lens of a streptozotocinized rat model after oral administration at the dose of 5.0 mg/Kg. Type of assay: functional. The settings on record: Lens of camera-type eye. The procedure, abridged: as §1
For assay [12], the system named is Rattus norvegicus. Put plainly: Tested in vivo for ability to inhibit sorbitol formation in the nerve of a streptozotocinized rat model after oral administration at the dose of 0.25 mg/Kg. Type of assay: functional. The procedure, abridged: as §2
For assay [13], the system named is Rattus norvegicus. Put plainly: Tested in vivo for ability to inhibit sorbitol formation in the lens of a streptozotocinized rat model after oral administration at the dose of 0.25 mg/Kg. Type of assay: functional. The settings on record: Lens of camera-type eye. The procedure, abridged: as §1
The test system of assay [14] is Rattus norvegicus. Put plainly: Tested in vivo for ability to inhibit sorbitol formation in the lens of a streptozotocinized rat model after oral administration at the dose of 1.0 mg/kg. To be noted: Lens of camera-type eye. It counts as functional. The procedure, abridged: as §1
Assay [15] has as its system Rattus norvegicus. Put plainly: Tested in vivo for ability to inhibit sorbitol formation in the nerve of a streptozotocinized rat model after oral administration at the dose of 0.1 mg/Kg. Type of assay: functional. The procedure, abridged: as §2
The test system of assay [16] is Rattus norvegicus. The experiment in a line: Tested in vivo for ability to inhibit sorbitol formation in the lens of a streptozotocinized rat model after oral administration at the dose of 0.1 mg/Kg. It counts as functional. The settings on record: Lens of camera-type eye. The procedure, abridged: as §1
In assay [17] the test system is Rattus norvegicus. The experiment in a line: Tested in vivo for ability to inhibit sorbitol formation in the lens of a streptozotocinized rat model after oral administration at the dose of 0.5 mg/Kg. It counts as functional. To be noted: Lens of camera-type eye. The procedure, abridged: as §1
The test system of assay [18] is Rattus norvegicus. The experiment in a line: Tested in vivo for ability to inhibit sorbitol formation in the nerve of a streptozotocinized rat model after oral administration at the dose of 0.5 mg/Kg. It counts as functional. The procedure, abridged:
as §2

Assay [19] concerns Rattus norvegicus. Put plainly: Tested in vivo for ability to inhibit sorbitol formation in the nerve of a streptozotocinizad rat model after oral administration at the dose of 1.0 mg/Kg. Type of assay: functional. The procedure, abridged: as §2
In assay [20] the test system is Rattus norvegicus. Put plainly: Tested in vivo for ability to inhibit sorbitol formation in the lens of a streptozotocinizad rat model after oral administration at the dose of 1.0 mg/Kg. Type of assay: functional. To be noted: Lens of camera-type eye. The procedure, abridged: as §1

By IC50 is commonly meant the midpoint of a concentration-inhibition curve. Low readings indicate greater potency, high ones weaker potency. A word on the inhibition in vivo: it is the relative decrease from the control value, in per cent.

The molecule `C[C@H]1C[C@@]2(NC(=O)NC2=O)c2cc(Cl)cnc2O1` showed an IC50 in assay [1] of 3090 nM. Further, the inhibition in vivo at 1 mg/kg is -10.6% in the assay on Rattus norvegicus [2] and -9.5% in the assay with Rattus norvegicus [3].

For the molecule `O=C1NC(=O)[C@@]2(CCOc3ccc(F)cc32)N1` [SORBINIL], the figures for the inhibition in vivo at 0.75 mg/kg in the assay with Rattus norvegicus [4] and in the assay on Rattus norvegicus [7] were 72.7% and 44.2%, respectively. In addition, the inhibition in vivo at 1.5 mg/kg in the assay with Rattus norvegicus [5] was 90.9%; with Rattus norvegicus [8], 73.4%. Moreover, the results for the inhibition in vivo at 0.15 mg/kg in the assay on Rattus norvegicus [6] and in the assay with Rattus norvegicus [9] were 12.3% and 29%, respectively.

Consider `C[C@@H]1C[C@]2(NC(=O)NC2=O)c2cc(Br)cnc2O1` (racemic), for which the IC50 in assay [1] was determined as 500 nM. Further, the inhibition in vivo at 1 mg/kg in the assay with Rattus norvegicus [2] stood at 67.4%; with Rattus norvegicus [3], 72.7%.

With `C[C@@H]1C[C@]2(NC(=O)NC2=O)c2cc(Cl)c[n+]([O-])c2O1`, the midpoint of inhibition in [1], the IC50, lay at 950 nM.

`O=C1NC(=O)[C@@]2(CCOc3ncc(Cl)cc32)N1` (racemic): in assay [1], the IC50 turned out to be 6450 nM. Also, the inhibition in vivo at 1 mg/kg in the assay with Rattus norvegicus [2] came out at 46.1%; in the assay on Rattus norvegicus [3], 37%.

For the molecule `C[C@@H]1C[C@]2(NC(=O)NC2=O)c2cc(Cl)cnc2O1` (racemic; 14), the concentration for half-maximal inhibition (IC50) in assay [1] is 25 nM. Further, the inhibition in vivo at 5 mg/kg was found to be 98% in the assay on Rattus norvegicus [10] and 89% in the assay on Rattus norvegicus [11]. Further, the inhibition in vivo at 0.25 mg/kg is 38% with Rattus norvegicus [12] and 13% in the assay on Rattus norvegicus [13].

`C[C@@H]1C[C@]2(NC(=O)NC2=O)c2cc(F)cnc2O1` (racemic): in assay [1], the half-inhibitory concentration (IC50) stood at 1130 nM.

Take `C[C@H]1C[C@]2(NC(=O)NC2=O)c2cc(Cl)cnc2O1` (racemic): in assay [1], the IC50 was 890 nM. Moreover, the inhibition in vivo at 0.25 mg/kg in the assay on Rattus norvegicus [12] was determined as 12.8%; in the assay with Rattus norvegicus [13], 31.8%.

With `C[C@@H]1C[C@]2(NC(=O)NC2=O)c2cc(Cl)cnc2O1` (racemic; 16), the IC50 in assay [1] was 7.5 nM. Further, the figures for the inhibition in vivo at 1 mg/kg in the assay with Rattus norvegicus [14] and in the assay with Rattus norvegicus [3] were 88.2% and 87.5%, respectively. Further, the inhibition in vivo at 0.1 mg/kg with Rattus norvegicus [15] was determined as 8.7%; in the assay on Rattus norvegicus [16] it was 13.8%. Also, the inhibition in vivo at 0.5 mg/kg in the assay with Rattus norvegicus [17] was determined as 55.5%; in the assay with Rattus norvegicus [18] it was 55.8%.

The molecule `C[C@@H]1C[C@]2(NC(=O)NC2=O)c2cccnc2O1` (racemic) registered an IC50 in assay [1] of 7220 nM. The inhibition in vivo at 1 mg/kg was 33.9% in the assay with Rattus norvegicus [2] and 18.2% with Rattus norvegicus [3].

In assay [1], `C[C@@H]1C[C@]2(NC(=O)NC2=O)c2cc(Cl)c[n+]([O-])c2O1` (racemic) came in with an IC50 of 130 nM. In addition, the inhibition in vivo at 1 mg/kg was 37.6% in the assay on Rattus norvegicus [19] and 19.9% with Rattus norvegicus [20].
